ChEMBL document CHEMBL3271955, “Design, synthesis, and correlation analysis of 7-substituted 4-hydroxyquinoline-3-carboxylic acids as inhibitors of cellular respiration” (J Med Chem, 1977)

Assays:
[1] = target: T1, Malate dehydrogenase, mitochondrial (Homo sapiens, UniProt P40926); assay: Inhibition of malate dehydrogenase (unknown origin) by spectrophotometry; conditions: read-out: I50
T1 sequence (P40926 whole entry): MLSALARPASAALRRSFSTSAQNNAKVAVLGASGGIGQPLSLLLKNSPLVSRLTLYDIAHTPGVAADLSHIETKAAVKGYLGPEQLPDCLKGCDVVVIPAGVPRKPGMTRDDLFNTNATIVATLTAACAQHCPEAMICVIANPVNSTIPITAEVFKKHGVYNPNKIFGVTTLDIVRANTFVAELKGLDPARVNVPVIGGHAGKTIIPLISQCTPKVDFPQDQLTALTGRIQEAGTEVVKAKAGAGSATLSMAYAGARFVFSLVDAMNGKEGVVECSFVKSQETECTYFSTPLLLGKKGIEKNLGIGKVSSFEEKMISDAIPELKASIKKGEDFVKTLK
Outline: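 Malate dehydrogenase of unstated source diluted in pH 7.4 Tris to give 0.01-0.02 OD/min at 340 nm. Cuvette holds L-malate (2 mM stock), NAD+ (0.80 mM stock) and 0.05 M Tris pH 8.4, with inhibitor in Me2SO, at 25 °C. Reaction started with enzyme; NADH formation read at 340 nm. Four inhibitor levels in triplicate; I50 from least-squares dose-response line.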

[2] = system: Ehrlich; assay: Inhibition of respiration in mouse Ehrlich ascites cells after 30 mins incubation at 37 degC by whole cell model; format: functional, cell-based; conditions: 0.5 h, read-out: I50
Outline: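 Ehrlich ascites cells passaged weekly in Swiss white mice; fluid from 7-10 day tumors, saline-washed, held on ice at ~0.30 g/mL. Cells incubated in glucose-free phosphate Ringer with DMSO vehicle or DMSO plus inhibitor, 30 min at 37 °C. O2 uptake read by oxygen electrode. At least four concentrations in triplicate; I50 by least squares of % inhibition vs concentration.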

[3] = Lipophilicity, log P of the compound; format: physicochemical; conditions: octanol/water

| Structure (SMILES) | IC50 [1] [µM] | IC50 [2] [µM] | logP [3] |
| --- | --- | --- | --- |
| O=C(O)c1cnc2cc([N+](=O)[O-])ccc2c1O | 1890 | 580 | – |
| O=C(O)c1cnc2cc(S(=O)(=O)O)ccc2c1O | 2140 | 1300 | – |
| O=C(O)c1cnc2ccccc2c1O | – | 1060 | 0.23 |
| CC(=O)c1ccc2c(O)c(C(=O)O)cnc2c1 | 910 | 790 | – |
| O=C(O)c1cnc2cc(OCc3ccccc3)ccc2c1O | 32 | 38 | – |
| O=C(O)c1cnc2cc(OCc3ccc(Cl)c(Cl)c3)ccc2c1O | 5 | 15 | – |
| O=C(O)c1ccc2c(O)c(C(=O)O)cnc2c1 | 1070 | 5770 | – |
| O=C(O)c1cnc2cc(F)ccc2c1O | 10600 | 500 | – |
| NC(=O)c1ccc2c(O)c(C(=O)O)cnc2c1 | 740 | 5820 | – |
| CN(C)c1ccc2c(O)c(C(=O)O)cnc2c1 | 480 | 470 | – |
| COc1ccc2c(O)c(C(=O)O)cnc2c1 | – | 520 | – |
| NS(=O)(=O)c1ccc2c(O)c(C(=O)O)cnc2c1 | 950 | 3400 | – |
| CS(=O)(=O)c1ccc2c(O)c(C(=O)O)cnc2c1 | 660 | 1790 | – |
| O=C(O)c1cnc2cc(Cl)ccc2c1O | 3620 | 140 | – |
| O=C(O)c1cnc2cc(O)ccc2c1O | 490 | 910 | – |
